Measurements from ChEMBL document CHEMBL1122207, “Antitumor agents. 2. Bisguanylhydrazones of anthracene-9,10-dicarboxaldehydes” (1982).

Experiments:
Format in all cases: functional
Mus musculus [1] = experiment: Percent increase in median life span of BDF1 mice with P-388 leukemia at dose 12.5 mg/kg administered intraperitoneally; Range is 100-120% 1, 5, 9 days of ip treatment relative to tumor inoculation; settings: BDF1, P388, ip, 216 h, route intraperitoneal
How it was run: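 BDF1 or CDF1 mice given 10^6 ascitic leukemia cells ip, then dosed ip on days 1, 5 and 9. Read-out is percent increase in life span versus untreated controls. Cures were scored as survivors/total at 30 days; when cures reached 50% or more, the run was extended until a specific ILS could be calculated. T/C ≥125% counted as significant.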

Mus musculus [2] = organism: Mus musculus; experiment: Cures is the number of survivors of the total treated animals(12 mice) with P-388 leukemia, at 30 days.
How it was run: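 BDF1 or CDF1 mice given 10^6 ascitic P-388 leukemia cells ip, then treated ip on days 1, 5 and 9. Cures are survivors over total treated at 30 days.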

Mus musculus [3] = organism: Mus musculus; experiment: Cures is the number of survivors of the total treated mice (6) with advanced L-1210 leukemia, at 30 days.
How it was run: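 Advanced L-1210 leukemia, with ip treatment on days 5, 9 and 13 relative to tumor inoculation.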

Mus musculus [4] = experiment: Percent increase in median life span of BDF1 mice with B-16 melanoma at dose 6.2 mg/kg administered intraperitoneally; 1-9 days of ip treatment relative to tumor inoculation; settings: BDF1, B16, ip, route intraperitoneal
How it was run: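 BDF1 mice were implanted ip with a homogenate from 0.05 g of B-16 melanoma. Ip dosing ran on days 1-9, starting 24 h after implant, in dose-response studies following NCI protocols. The read-out was percent increase in life span (ILS). T/C ≥125% was taken as significant.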

Mus musculus [5] = organism: Mus musculus; experiment: Cures is the number of survivors of the total treated mice (10) with B-16 melanoma, at 60 days.
How it was run: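 BDF1 mice were implanted ip with a homogenate from 0.05 g of B-16 melanoma and dosed ip on days 1-9. Cures are survivors over total at 60 days.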

Mus musculus [6] = experiment: Percent increase in median life span of BDF1 mice with advanced L-1210 leukemia at dose 12.5 mg/kg administered intraperitoneally; treatment day +2 iv; settings: L1210

CC1(C)CNC(N/N=C/c2c3ccccc3c(/C=N/NC3=NCC(C)(C)N3)c3ccccc23)=N1.Cl.Cl
ILS at 12.5 mg/kg (Mus musculus [1]): 100%
Cures (Mus musculus [2]): 0
Cures (Mus musculus [3]): 0
ILS at 6.2 mg/kg (Mus musculus [4]): > 248%
Cures (Mus musculus [5]): 5
ILS at 12.5 mg/kg (Mus musculus [6]): 28%
